Measured values as given in ChEMBL document CHEMBL4138104, “Indole carboxylic acid esters of melampomagnolide B are potent anticancer agents against both hematological and solid tumor cells” (Eur J Med Chem, 2017).

Tests used:
Format in all cases: functional
CCRF-CEM = test: Growth inhibition of human CCRF-CEM cells incubated for 48 hrs by sulforhodamine B assay
Method in brief: (§1)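 NCI-60 screen. Compounds were dosed at five concentrations spanning 10^-4 to 10^-8 M for 48 h at 37 °C. Cells were TCA-fixed, stained with 0.4% SRB and read at 515 nm against time-zero and vehicle controls. GI50 is the concentration giving a 50% reduction in net protein increase.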

HL-60(TB) = test: Growth inhibition of human HL-60(TB) cells incubated for 48 hrs by sulforhodamine B assay; conditions: HL-60, 48 h
Method in brief: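 Performed at NCI's 60-line screen. Cells grown in RPMI with 5% FBS and 2 mM L-glutamine, plated 5,000–40,000 cells/well and incubated 24 h at 37 °C before compound addition. DMSO stocks were diluted in medium with gentamicin, and five concentrations spanning 10^-4 to 10^-8 M were tested. Exposure was 48 h. Cells were fixed with TCA, stained with SRB, and read at 515 nm. GI50 taken from log dose-response curves as 50% reduction in net protein increase versus control.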

K562 = test: Growth inhibition of human K562 cells incubated for 48 hrs by sulforhodamine B assay; conditions: K562, 48 h; method in brief: as §1
MOLT-4 = test: Growth inhibition of human MOLT4 cells incubated for 48 hrs by sulforhodamine B assay; conditions: MOLT-4, 48 h; method in brief: as §1
RPMI-8226 = test: Growth inhibition of human RPMI8226 cells incubated for 48 hrs by sulforhodamine B assay; conditions: RPMI-8226, 48 h; method in brief: as §1
A549 = test: Growth inhibition of human A549/ATCC cells incubated for 48 hrs by sulforhodamine B assay; conditions: A549, 48 h; method in brief: as §1
HOP-92 = test: Growth inhibition of human HOP92 cells incubated for 48 hrs by sulforhodamine B assay; conditions: HOP-92, 48 h; method in brief: as §1
NCI-H226 = test: Growth inhibition of human NCI-H226 cells incubated for 48 hrs by sulforhodamine B assay; conditions: NCI-H226, 48 h; method in brief: as §1
NCI-H23 = test: Growth inhibition of human NCI-H23 cells incubated for 48 hrs by sulforhodamine B assay; conditions: NCI-H23, 48 h; method in brief: as §1
NCI-H322M = test: Growth inhibition of human NCI-H322M cells incubated for 48 hrs by sulforhodamine B assay; method in brief: as §1
NCI-H460 = test: Growth inhibition of human NCI-H460 cells incubated for 48 hrs by sulforhodamine B assay; conditions: NCI-H460, 48 h; method in brief: as §1
NCI-H522 = test: Growth inhibition of human NCI-H522 cells incubated for 48 hrs by sulforhodamine B assay; conditions: NCI-H522, 48 h; method in brief: as §1
HCC 2998 = test: Growth inhibition of human HCC2998 cells incubated for 48 hrs by sulforhodamine B assay; conditions: HCC 2998, 48 h; method in brief: as §1
HCT-116 = test: Growth inhibition of human HCT116 cells incubated for 48 hrs by sulforhodamine B assay; conditions: HCT-116, 48 h; method in brief: as §1
HCT-15 = test: Growth inhibition of human HCT15 cells incubated for 48 hrs by sulforhodamine B assay; conditions: HCT-15, 48 h; method in brief: as §1
HT-29 = test: Growth inhibition of human HT-29 cells incubated for 48 hrs by sulforhodamine B assay; conditions: HT-29, 48 h; method in brief: as §1
KM12 = test: Growth inhibition of human KM12 cells incubated for 48 hrs by sulforhodamine B assay; conditions: KM12, 48 h; method in brief: as §1
SW-620 = test: Growth inhibition of human SW620 cells incubated for 48 hrs by sulforhodamine B assay; conditions: SW-620, 48 h
Method in brief: (§2)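 NCI-60 screen run at NCI. Cells grown in RPMI medium with 5% FBS and 2 mM L-glutamine, plated at 5,000–40,000 cells/well, and preincubated 24 h at 37 °C. Time-zero plates were TCA-fixed. Compounds came from DMSO stocks and were tested at five concentrations from 10^-4 to 10^-8 M for 48 h. Cells were then TCA-fixed, stained with 0.4% SRB, and OD read at 515 nm. GI50 is the concentration giving a 50% reduction in net protein increase versus control.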

SF-268 = test: Growth inhibition of human SF268 cells incubated for 48 hrs by sulforhodamine B assay; conditions: SF-268, 48 h; method in brief: as §1
SF-295 = test: Growth inhibition of human SF295 cells incubated for 48 hrs by sulforhodamine B assay; conditions: SF-295, 48 h; method in brief: as §1
SF-539 = test: Growth inhibition of human SF539 cells incubated for 48 hrs by sulforhodamine B assay; conditions: SF-539, 48 h; method in brief: as §1
SNB-19 = test: Growth inhibition of human SNB19 cells incubated for 48 hrs by sulforhodamine B assay; conditions: SNB-19, 48 h; method in brief: as §2
U-251 = test: Growth inhibition of human U251 cells incubated for 48 hrs by sulforhodamine B assay; conditions: U-251, 48 h; method in brief: as §2
LOX IMVI = test: Growth inhibition of human LOXIMVI cells incubated for 48 hrs by sulforhodamine B assay; method in brief: as §1
Malme-3M = test: Growth inhibition of human MALME-3M cells incubated for 48 hrs by sulforhodamine B assay; method in brief: as §1
SK-MEL-28 = test: Growth inhibition of human SK-MEL-28 cells incubated for 48 hrs by sulforhodamine B assay; conditions: SK-MEL-28, 48 h; method in brief: as §1
UACC-257 = test: Growth inhibition of human UACC257 cells incubated for 48 hrs by sulforhodamine B assay; conditions: UACC-257, 48 h; method in brief: as §2
UACC-62 = test: Growth inhibition of human UACC62 cells incubated for 48 hrs by sulforhodamine B assay; conditions: UACC-62, 48 h; method in brief: as §2
OVCAR-5 = test: Growth inhibition of human OVCAR5 cells incubated for 48 hrs by sulforhodamine B assay; conditions: OVCAR-5, 48 h; method in brief: as §1
NCI/ADR-RES = test: Growth inhibition of human NCI/ADR-RES cells incubated for 48 hrs by sulforhodamine B assay; method in brief: as §1
SK-OV-3 = test: Growth inhibition of human SKOV3 cells incubated for 48 hrs by sulforhodamine B assay; conditions: SK-OV-3, 48 h; method in brief: as §1
A498 = test: Growth inhibition of human A498 cells incubated for 48 hrs by sulforhodamine B assay; conditions: A498, 48 h; method in brief: as §1
RXF 393 = test: Growth inhibition of human RXF393 cells incubated for 48 hrs by sulforhodamine B assay; conditions: RXF 393, 48 h; method in brief: as §1
SN12C = test: Growth inhibition of human SN12C cells incubated for 48 hrs by sulforhodamine B assay; method in brief: as §1
UO-31 = test: Growth inhibition of human UO31 cells incubated for 48 hrs by sulforhodamine B assay; conditions: UO-31, 48 h; method in brief: as §2
MCF7 = test: Growth inhibition of human MCF7 cells incubated for 48 hrs by sulforhodamine B assay; conditions: MCF7, 48 h; method in brief: as §1
[1] = Cytotoxicity against human M9-ENL1 cells assessed as reduction in cell viability by trypan blue staining-based assay
Method in brief: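 M9-ENL1 AML cells (MLL-ENL-transduced human blood cells) plated at 10^6 cells/mL in alpha-MEM with 5% human plasma, 20% FBS, SCF, IL-3, IL-7 and FLT3. Drug diluted from DMSO stock into PBS, final DMSO ≤0.5%. After 24 h exposure, dead cells assessed by trypan blue and by flow cytometry (Annexin V/PI or Annexin V/7-AAD). Viability normalized to vehicle; EC50 from dose-response curves; triplicate.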

SMILES	GI50 (CCRF-CEM)	GI50 (HL-60(TB))	GI50 (K562)	GI50 (MOLT-4)	GI50 (RPMI-8226)	GI50 (A549)	GI50 (HOP-92)	GI50 (NCI-H226)	GI50 (NCI-H23)	GI50 (NCI-H322M)	GI50 (NCI-H460)	GI50 (NCI-H522)	GI50 (HCC 2998)	GI50 (HCT-116)	GI50 (HCT-15)	GI50 (HT-29)	GI50 (KM12)	GI50 (SW-620)	GI50 (SF-268)	GI50 (SF-295)	further results
C=C1C(=O)O[C@@H]2[C@H]3O[C@]3(C)CC/C=C(/COC(=O)c3cc4ccccc4s3)CC[C@@H]12	400 nM	1890 nM	810 nM	1880 nM	560 nM	2040 nM	1680 nM	2000 nM	1740 nM	1980 nM	2210 nM	980 nM	1750 nM	590 nM	400 nM	490 nM	1780 nM	510 nM	1540 nM	3330 nM	GI50 (SF-539): 1600 nM; GI50 (SNB-19): 2090 nM; GI50 (U-251): 1520 nM; GI50 (LOX IMVI): 200 nM; GI50 (Malme-3M): 1820 nM; GI50 (SK-MEL-28): 1760 nM; GI50 (UACC-257): 1770 nM; GI50 (UACC-62): 1850 nM; GI50 (OVCAR-5): 2020 nM; GI50 (NCI/ADR-RES): 2140 nM; GI50 (SK-OV-3): 13900 nM; GI50 (A498): 10100 nM; GI50 (RXF 393): 1230 nM; GI50 (SN12C): 2060 nM; GI50 (UO-31): 1400 nM; GI50 (MCF7): 380 nM; EC50 [1]: 2700 nM
C=C1C(=O)O[C@@H]2[C@H]3O[C@]3(C)CC/C=C(/COC(=O)CCCc3c[nH]c4ccccc34)CC[C@@H]12	750 nM	1630 nM	2600 nM	1530 nM	2310 nM	5470 nM	1680 nM	2040 nM	1720 nM	13800 nM	4540 nM	1570 nM	1790 nM	960 nM	1610 nM	1710 nM	1890 nM	1840 nM	1690 nM	5690 nM	GI50 (SF-539): 1630 nM; GI50 (SNB-19): 2590 nM; GI50 (U-251): 1950 nM; GI50 (LOX IMVI): 1550 nM; GI50 (Malme-3M): 1790 nM; GI50 (SK-MEL-28): 1700 nM; GI50 (UACC-257): 2030 nM; GI50 (UACC-62): 1840 nM; GI50 (OVCAR-5): 1890 nM; GI50 (NCI/ADR-RES): 2900 nM; GI50 (SK-OV-3): 17300 nM; GI50 (A498): 11900 nM; GI50 (RXF 393): 1460 nM; GI50 (SN12C): 1900 nM; GI50 (UO-31): 1410 nM; GI50 (MCF7): 1420 nM; EC50 [1]: 2000 nM
C=C1C(=O)O[C@@H]2C3O[C@]3(C)CC/C=C(\C)CC[C@@H]12 (stereo partly specified)	9160 nM	5710 nM	22600 nM	14300 nM	8200 nM	91800 nM	13500 nM	20500 nM	20200 nM	21700 nM	18800 nM	5470 nM	24100 nM	10800 nM	10200 nM	23500 nM	16200 nM	14500 nM	25100 nM	28900 nM	GI50 (SF-539): 18900 nM; GI50 (SNB-19): 70900 nM; GI50 (U-251): 41500 nM; GI50 (LOX IMVI): 8240 nM; GI50 (Malme-3M): 13800 nM; GI50 (SK-MEL-28): 21000 nM; GI50 (UACC-257): 14400 nM; GI50 (UACC-62): 16800 nM; GI50 (OVCAR-5): 34100 nM; GI50 (NCI/ADR-RES): 15000 nM; GI50 (SK-OV-3): 54700 nM; GI50 (A498): 7040 nM; GI50 (RXF 393): 12200 nM; GI50 (SN12C): 22800 nM; GI50 (UO-31): 41900 nM; GI50 (MCF7): 16400 nM; EC50 [1]: 5500 nM
